Laboratory results taken from ChEMBL document CHEMBL1138123, “Design, synthesis, and biological evaluation of pyrrolo[2,1-c][1,4]benzodiazepine and indole conjugates as anticancer agents” (2006).
The source made the active and inactive calls. The rule behind the calls is not given here.

Columns and labels:
A2058 [1] = assay: Accumulation of A2058 cells in G1 phase as a measure for cell cycle arrest at 4 uM; type: functional, Homo sapiens
Outline: (§1)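 Human melanoma A2058 cells exposed to graded concentrations (0–4 μM) for 24 h, DMSO as control. Cells collected by trypsinization, fixed in ice-cold 70% ethanol 30 min, treated with 1 mg/mL RNase A at 37 °C 30 min, then stained with propidium iodide/citrate/Triton X-100 at room temperature 30 min in the dark. DNA content of 10 000 events read by flow cytometry; G1, S and G2/M fractions gated from histograms.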

A2058 [2] = assay: Accumulation of A2058 cells in S phase as a measure for cell cycle arrest at 4 uM; type: functional, Homo sapiens; outline: as §1
A2058 [3] = assay: Accumulation of A2058 cells in G2/M phase as a measure for cell cycle arrest at 4 uM; type: functional, Homo sapiens; outline: as §1
A2058 [4] = assay: Apoptotic effect on A2058 cells by propidium iodide staining and Annexin V-FITC conjugate at 2 uM; type: functional, cell-based; settings: Homo sapiens
Outline: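 A2058 cells given graded concentrations for 24 h, then 10^6 cells per sample labelled with annexin V–FITC together with propidium iodide and analysed by two-parameter flow cytometry. Percentage of annexin V-positive cells reported per concentration.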

Nucleic Acid = assay: Inhibition of cleavage activity of restriction endonuclease BamH1; type: nucleic-acid assay
Outline: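 pBR322 plasmid DNA (0.5 μg) preincubated with compound at 5 μM in restriction buffer pH 7.5 plus BSA 0.1 mg/mL, 37 °C for 1 h. Excess BamHI (20 units) then added, 37 °C for a further 1 h, stopped at 65 °C for 20 min. Products run on 1.0% agarose in TAE at 100 V for 2 h and stained with ethidium bromide. Supercoiled/open-circular and fully linearized DNA run as controls.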

A2058 [5] = assay: Apoptotic effect on A2058 cells by measuring hypodiploid DNA content after 18 hrs exposure to 5 uM; type: functional, Homo sapiens
Outline: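 A2058 human melanoma cells kept at 37 °C in 5% CO2 and passaged with 5 mM EDTA. Exposed to agent at 5 μM for 18 h, trypsinized, fixed 30 min in ice-cold 70% ethanol, and treated with RNase A (1 mg/mL) at 37 °C for 30 min. Stained with PI for 30 min at room temperature in the dark. DNA content read by flow cytometry on 10 000 events, reported as the percentage of cells in the sub-G1 region.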

A2058 [6] = assay: Accumulation of A2058 cells in G1 phase as a measure for cell cycle arrest at 1 uM; type: functional, Homo sapiens; outline: as §1
A2058 [7] = assay: Accumulation of A2058 cells in S phase as a measure for cell cycle arrest at 1 uM; type: functional, Homo sapiens; outline: as §1
A2058 [8] = assay: Accumulation of A2058 cells in G2/M phase as a measure for cell cycle arrest at 1 uM; type: functional, Homo sapiens; outline: as §1
A2058 [9] = assay: Accumulation of A2058 cells in G1 phase as a measure for cell cycle arrest at 2 uM; type: functional, Homo sapiens; outline: as §1
A2058 [10] = assay: Accumulation of A2058 cells in S phase as a measure for cell cycle arrest at 2 uM; type: functional, Homo sapiens; outline: as §1
A2058 [11] = assay: Accumulation of A2058 cells in G2/M phase as a measure for cell cycle arrest at 2 uM; type: functional, Homo sapiens; outline: as §1
M14 = assay: Antiproliferative activity against M14 melanoma cancer cells; type: functional; settings: Homo sapiens
UACC-62 = assay: Antiproliferative activity against UACC62 melanoma cancer cells; type: functional; settings: Homo sapiens
SN12C = assay: Antiproliferative activity against SN12C Renal cancer cells; type: functional; settings: Homo sapiens
SF-268 = assay: Antiproliferative activity against SF268 CNS cancer cells; type: functional; settings: Homo sapiens
RXF 393 = assay: Antiproliferative activity against RXF393 Renal cancer cells; type: functional; settings: Homo sapiens

Activity (Nucleic Acid)	Structure (SMILES)	Activity (A2058 [5]) [%]	GI50 (M14) [nM]	GI50 (UACC-62) [nM]	GI50 (SN12C) [nM]	other results
Active	COc1cc2c(cc1OCCCCCCNC(=O)c1cc3ccccc3[nH]1)N=C[C@@H]1CCCN1C2=O	50.6	–	–	–	Activity (A2058 [1]): 29.2%; Activity (A2058 [2]): 42.8%; Activity (A2058 [3]): 12.5%; Activity (A2058 [4]): Active; Activity (A2058 [6]): 41.1%; Activity (A2058 [7]): 15.2%; Activity (A2058 [8]): 42.5%; Activity (A2058 [9]): 25.7%; Activity (A2058 [10]): 25.2%; Activity (A2058 [11]): 47.7%
–	COc1cc2c(cc1OC(=O)c1cc3ccccc3[nH]1)N=C[C@@H]1CCCN1C2=O	38.5	162	290	210	–
–	COc1cc2c(cc1O)N=C[C@@H]1CCCN1C2=O	45	–	–	–	–
–	COc1cc2c(cc1OCCCCCNC(=O)c1cc3ccccc3[nH]1)N=C[C@@H]1CCCN1C2=O	2.9	–	–	–	–
Active	COc1cc2c(cc1OCCCCNC(=O)c1cc3ccccc3[nH]1)N=C[C@@H]1CCCN1C2=O	46.8	–	–	–	–

Structure (SMILES)	Activity (Nucleic Acid)	Activity (A2058 [5]) [%]	GI50 (M14) [nM]	GI50 (UACC-62) [nM]	GI50 (SN12C) [nM]	other results
COc1cc2c(cc1OCCCNC(=O)c1cc3ccccc3[nH]1)N=C[C@@H]1CCCN1C2=O	Active	46.8	173	203	410	GI50 (SF-268): 27 nM; GI50 (RXF 393): 25 nM
